From ChEMBL document CHEMBL3045213, “Antifungal activity of thiophenes from Echinops ritro” (J Agric Food Chem, 2006) come the findings set out here.

SMILES strings stand for the structures. Active and inactive are the calls of the source. The calls are words filed in the database; no cut-off is given here.

The test system of assay [1] is Fusarium oxysporum. In words: Growth inhibition of Fusarium oxysporum at 0.3 to 30 uM after 48 hr by 96-well microtiter based microdilution method. The assay is classed as functional, organism-based. Summed up: (§1)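 Conidia from 7-10-day-old PDA cultures adjusted photometrically (%T at 625 nm) to 1.0 × 10^6 conidia/mL. Compounds dissolved in 95% ethanol at 12 mM (stock) and diluted 1:4 with MOPS-buffered RPMI. Final concentrations were 0.3, 3.0, 30.0 µM in 96-well plates. Incubated at 24 °C with a 12-h photoperiod. Growth was read as absorbance at 620 nm at 48 h. Percent inhibition was pooled from two experiments replicated in time. Controls were broth+inoculum and solvent+broth wells.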
A general note: In broth dilution the organism is exposed to a series of concentrations in liquid medium.

The subject of assay [2] is Colletotrichum gloeosporioides. In words: Growth inhibition of Colletotrichum gloeosporioides at 0.3 to 30 uM after 48 hr by 96-well microtiter based microdilution method. The assay is classed as functional, organism-based. Summed up:
as §1

Assay [3] concerns Colletotrichum gloeosporioides. In words: Growth inhibition of Colletotrichum gloeosporioides at 30 uM after 48 hr by 96-well microtiter based microdilution method. The assay is classed as functional. The conditions noted are these: read-out: GI. Summed up:
as §1

Assay [4] concerns Fusarium oxysporum. Briefly: Growth inhibition of Fusarium oxysporum at 30 uM after 48 hr by 96-well microtiter based microdilution method. The format is functional. The conditions noted are these: read-out: GI. The procedure, abridged:
as §1

For assay [5], the system named is Colletotrichum gloeosporioides. Briefly: Antifungal activity against Colletotrichum gloeosporioides after 72 hr by 96-well microtiter based microdilution method. The assay is classed as functional, organism-based. Summed up:
(§2)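 Conidia from 7–10-day PDA cultures (24 °C, 12-h photoperiod) were counted photometrically from %T at 625 nm. Compounds were taken from 12 mM stocks in 95% ethanol, diluted 1:4 in MOPS-buffered RPMI, and tested at six final concentrations (1.55–50.0 µM) with incubation under the same growth conditions.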

In assay [6] the test system is Fusarium oxysporum. In words: Antifungal activity against Fusarium oxysporum after 72 hr by 96-well microtiter based microdilution method. The assay is classed as functional, organism-based. The procedure, abridged:
as §2

Assay [7] has as its system Botrytis cinerea. In words: Antifungal activity against Botryotinia fuckeliana after 72 hr by 96-well microtiter based microdilution method. The format is functional, organism-based. The procedure, abridged:
as §2

In assay [8] the test system is Botrytis cinerea. Briefly: Antifungal activity against Botryotinia fuckeliana after 48 hr by 96-well microtiter based microdilution method. The assay is classed as functional, organism-based. The procedure, abridged: as §2
Assay [9] has as its system Colletotrichum fragariae. In words: Antifungal activity against Colletotrichum fragariae after 48 hr by 96-well microtiter based microdilution method. The assay is classed as functional, organism-based. Summed up: as §2
The subject of assay [10] is Colletotrichum fragariae. In words: Antifungal activity against Colletotrichum fragariae after 72 hr by 96-well microtiter based microdilution method. The assay is classed as functional, organism-based. The procedure, abridged:
as §2

Assay [11] has as its system Colletotrichum acutatum. Briefly: Antifungal activity against Colletotrichum acutatum after 72 hr by 96-well microtiter based microdilution method. The assay is classed as functional, organism-based. Summed up:
as §2

The subject of assay [12] is Colletotrichum acutatum. Briefly: Antifungal activity against Colletotrichum acutatum after 48 hr by 96-well microtiter based microdilution method. The assay is classed as functional, organism-based. Summed up:
as §2

Assay [13] deals with Colletotrichum gloeosporioides. In words: Antifungal activity against Colletotrichum gloeosporioides after 48 hr by 96-well microtiter based microdilution method. The assay is classed as functional, organism-based. Summed up: as §2
Assay [14] concerns Fusarium oxysporum. In words: Antifungal activity against Fusarium oxysporum after 48 hr by 96-well microtiter based microdilution method. The assay is classed as functional, organism-based. The procedure, abridged:
as §2

Assay [15] relates to Phomopsis obscurans. In words: Antifungal activity against Phomopsis obscurans after 48 hr by 96-well microtiter based microdilution method. The assay is classed as functional, organism-based. The note with it: Paraphomopsis obscurans. The procedure, abridged:
as §2

Assay [16] concerns Phomopsis viticola. Briefly: Antifungal activity against Phomopsis viticola after 48 hr by 96-well microtiter based microdilution method.
The test system of assay [17] is Phomopsis viticola. Briefly: Antifungal activity against Phomopsis viticola after 72 hr by 96-well microtiter based microdilution method.
Assay [18] relates to Phomopsis obscurans. Briefly: Antifungal activity against Phomopsis obscurans after 72 hr by 96-well microtiter based microdilution method. The format is functional, organism-based. The conditions noted are these: Paraphomopsis obscurans. The procedure, abridged:
as §2

For assay [19], the system named is Colletotrichum gloeosporioides. In words: Growth inhibition of Colletotrichum gloeosporioides at 3 uM after 48 hr by 96-well microtiter based microdilution method. The assay is classed as functional. The conditions noted are these: read-out: GI. The procedure, abridged: (§3)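 Three-point broth microdilution used final concentrations of 0.3, 3.0 and 30.0 µM, diluted from 12 mM ethanol stocks into MOPS-buffered RPMI. Conidial inoculum was counted photometrically at 625 nm and incubated at 24 °C with a 12-h photoperiod. A620 was read at 48 h and converted to percent growth inhibition. Controls were inoculated broth wells and solvent wells without inoculum.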

The test system of assay [20] is Fusarium oxysporum. Briefly: Growth inhibition of Fusarium oxysporum at 3 uM after 48 hr by 96-well microtiter based microdilution method. The format is functional. The note with it: read-out: GI. Summed up:
(§4)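 F. oxysporum conidia (photometric count, %T 625 nm) were tested in MOPS-buffered RPMI broth microdilution at final concentrations of 0.3, 3.0 and 30.0 µM, diluted from 12 mM ethanol stocks. Plates were incubated at 24 °C with a 12-h photoperiod, and A620 was read at 48 h. Mean percent growth inhibition was pooled from two experiments replicated in time.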

Assay [21] relates to Colletotrichum acutatum. Briefly: Growth inhibition of Colletotrichum acutatum at 3 uM after 48 hr by 96-well microtiter based microdilution method. The format is functional, organism-based. Summed up: as §3
The subject of assay [22] is Colletotrichum fragariae. Briefly: Growth inhibition of Colletotrichum fragariae at 3 uM after 48 hr by 96-well microtiter based microdilution method. The format is functional, organism-based. The procedure, abridged: as §3
Assay [23] concerns Fusarium oxysporum. In words: Growth inhibition of Fusarium oxysporum at 0.3 uM after 48 hr by 96-well microtiter based microdilution method. The format is functional. The note with it: read-out: GI. The procedure, abridged:
as §4

Take `CC(=O)OCC(C#Cc1ccc(-c2cccs2)s1)OC(C)=O` (stereo not given): the “growth inhibition (GI)” value (in the assay with Fusarium oxysporum [1]; in assay [2]) was “inactive” throughout.
For the molecule `CC#CC#Cc1ccc(C#CC(Cl)COC(C)=O)s1` (stereo not given), the figures for the inhibition of growth at 30 µM (in assay [3]; in the assay with Fusarium oxysporum [4]) were 81% and 82%, respectively. Also, the “growth inhibition (GI)” value (in the assay on Fusarium oxysporum [1]; in assay [2]) was “Active” throughout.
For orientation: IC50 means the point on the concentration scale where inhibition reaches its midpoint. A higher IC50 goes with weaker potency in that assay. As for `O=C1C2CC=CCC2C(=O)N1SC(Cl)(Cl)Cl` (stereo not given) [CAPTAN], the IC50 in assay [5] is < 1.6 µM; in the assay with Fusarium oxysporum [6], 5.8 µM; in the assay on Botrytis cinerea [7], < 1.6 µM; with Botrytis cinerea [8] it was < 1.6 µM; with Colletotrichum fragariae [9], < 1.6 µM; with Colletotrichum fragariae [10], 2.1 µM. The IC50 is 2.1 µM in the assay with Colletotrichum acutatum [11]; < 1.6 µM with Colletotrichum acutatum [12]; < 1600 nM in assay [13]; 2.2 µM in the assay on Fusarium oxysporum [14]; 2400 nM in the assay on Phomopsis obscurans [15]; 18 µM in the assay on Phomopsis viticola [16]. Also, the IC50 was 20 µM in the assay with Phomopsis viticola [17] and 3.9 µM in the assay on Phomopsis obscurans [18].
Consider `C=CC#Cc1ccc(-c2cccs2)s1`, for which the IC50 in [5] was 10.2 µM; with Fusarium oxysporum [6], > 50 µM; with Botrytis cinerea [7] it was > 50 µM; in the assay on Botrytis cinerea [8], > 50 µM; in the assay on Colletotrichum fragariae [9], 28 µM; with Colletotrichum fragariae [10] it was 46 µM. The IC50 in the assay with Colletotrichum acutatum [11] is 28.5 µM; with Colletotrichum acutatum [12], 7.6 µM; in assay [13], 4200 nM; in the assay on Fusarium oxysporum [14], > 50 µM; in the assay with Phomopsis obscurans [15] it was > 50000 nM; in the assay on Phomopsis viticola [16], 19.5 µM. Moreover, the IC50 with Phomopsis viticola [17] was 22 µM; in the assay with Phomopsis obscurans [18] it was > 50 µM. For the same molecule, the inhibition of growth at 30 µM (in [3]; in the assay on Fusarium oxysporum [4]) was 96% throughout. Also, the “growth inhibition (GI)” value (in the assay with Fusarium oxysporum [1]; in assay [2]) was “Active” each time.
For `CC#CC#Cc1ccc(C#CCCO)s1`, the IC50 in [5] was determined as 6 µM; with Fusarium oxysporum [6], 20 µM; with Botrytis cinerea [7] it was 41 µM; with Botrytis cinerea [8], 29.4 µM; in the assay on Colletotrichum fragariae [9], 4.4 µM; in the assay on Colletotrichum fragariae [10], 12.5 µM. The IC50 in the assay with Colletotrichum acutatum [11] is 19.2 µM; in the assay on Colletotrichum acutatum [12] it was 3.5 µM; in [13] it was 2600 nM; with Fusarium oxysporum [14], 9.5 µM; with Phomopsis obscurans [15] it was 2900 nM; with Phomopsis viticola [16] it was < 1.6 µM. Also, the 50% inhibitory concentration (IC50) in the assay with Phomopsis viticola [17] came out at 4 µM; in the assay with Phomopsis obscurans [18], 13.5 µM. Moreover, the inhibition of growth at 30 µM (in [3]; in the assay with Fusarium oxysporum [4]) was 100% each time. In addition, the “growth inhibition (GI)” value (in the assay on Fusarium oxysporum [1]; in [2]) was “Active” throughout.
`OCCC#Cc1ccc(-c2cccs2)s1`: the “growth inhibition (GI)” value (with Fusarium oxysporum [1]; in assay [2]) was “Active” in each case.
In the case of `C(#C[C@@H]1CC[C@@H]1C#Cc1ccc(-c2cccs2)s1)c1ccc(-c2cccs2)s1`, the “growth inhibition (GI)” value (with Fusarium oxysporum [1]; in assay [2]) was “inactive” each time.
For `C(#C[C@@H]1CC[C@H]1C#Cc1ccc(-c2cccs2)s1)c1ccc(-c2cccs2)s1`, the “growth inhibition (GI)” value (in the assay on Fusarium oxysporum [1]; in assay [2]) was “inactive” in each case.
For the molecule `CC(C)CC(=O)OCCC#Cc1ccc(-c2cccs2)s1`, the “growth inhibition (GI)” value (in the assay with Fusarium oxysporum [1]; in [2]) was “inactive” throughout.
In the case of `c1csc(-c2ccc(-c3cccs3)s2)c1` [ALPHA-TERTHIENYL], the IC50 was < 1.6 µM in [5]; > 50 µM in the assay with Fusarium oxysporum [6]; > 50 µM with Botrytis cinerea [7]; > 50 µM in the assay with Botrytis cinerea [8]; 4.9 µM in the assay on Colletotrichum fragariae [9]; 9 µM in the assay on Colletotrichum fragariae [10]. Moreover, the IC50 in the assay with Colletotrichum acutatum [11] was 5.3 µM; in the assay with Colletotrichum acutatum [12], 3 µM; in assay [13] it was < 1600 nM; with Fusarium oxysporum [14], 5 µM; in the assay with Phomopsis obscurans [15], 7200 nM; in the assay with Phomopsis viticola [16], < 6.3 µM. Moreover, the IC50 is < 6.3 µM with Phomopsis viticola [17] and 9.6 µM in the assay with Phomopsis obscurans [18]. In addition, the inhibition of growth at 3 µM (in assay [19]; with Fusarium oxysporum [20]) was 98% throughout. Besides, the “growth inhibition (GI)” value (in the assay on Colletotrichum acutatum [21]; with Fusarium oxysporum [1]; in the assay with Colletotrichum fragariae [22]; in assay [2]) was “Active” throughout. Further, in the assay with Fusarium oxysporum [23], the inhibition of growth at 0.3 µM was 25%.
